# Square brackets hold non-standard residues; d marks the D form. Peptide text beside a SMILES is read from it. * marks the point of attachment. ξ: configuration not given here. ξαMeF = CC(N)(Cc1ccccc1)C(=O)O; Bz = O=C(c1ccccc1)*
# Key:
# [1] = Average max percent decrease in RVR (renal vascular resistance) was determined.
# How it was run: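 Secondary protocol in anesthetized dogs. Drug given as iv infusion at progressively increasing rates, each dose level for 5 min. The maximum effect is taken as the largest percent decrease in renal vascular resistance (RVR) reached with the compound. RVR is calculated as mean arterial blood pressure / mean renal blood flow.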
# Canis familiaris [2] = assay: Compound was evaluated for renal vasodilator activity and represented as ED15 (intravenous administration); type: functional; details: Canis lupus familiaris
# How it was run: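 Secondary protocol in anesthetized dogs with iv infusion at progressively increasing rates, each level infused 5 min. Potency is the cumulative dose (µg/kg) that lowered renal vascular resistance (MABP / mean RBF) by 15%. Minimum change needed for significance (p = 0.95) is 16% for RVR.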
# Canis familiaris [3] = assay: Renal vasodilator activity in anesthetized dogs and percent change in mean arterial blood pressure (MABP) was determined at 3 ug/Kg/min; type: functional, Canis lupus familiaris
# How it was run: (§1)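 Primary screen in anesthetized dogs (7-17 kg). Drug infused separately at 3, 30 and 300 µg/(kg min), each infusion lasting 5 min, at about 15-min intervals. Read-outs are renal blood flow, mean arterial blood pressure, heart rate, and RVR (MABP / mean RBF), as percent change. Significance thresholds are defined per number of dogs; n = 1-3 dogs.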
# Canis familiaris [4] = assay: In vivo percent change in canine heart rate at 3 ug/Kg/min.; type: functional, Canis lupus familiaris; how it was run: as §1
# Canis familiaris [5] = assay: In vivo percent change in canine heart rate at 30 ug/Kg/min.; type: functional, Canis lupus familiaris; how it was run: as §1
# Canis familiaris [6] = assay: In vivo percent change in canine heart rate at 300 ug/Kg/min.; type: functional, Canis lupus familiaris; how it was run: as §1
# Canis familiaris [7] = assay: In vivo percent change in canine mean arterial blood pressure (MABP) at 30 ug/Kg/min.; type: functional, Canis lupus familiaris; how it was run: as §1
# Canis familiaris [8] = assay: In vivo percent change in canine mean arterial blood pressure (MABP) at 300 ug/Kg/min.; type: functional, Canis lupus familiaris; how it was run: as §1
# Canis familiaris [9] = assay: In vivo percent change in canine renal blood flow (RBF) at 3 ug/Kg/min.; type: functional, Canis lupus familiaris, Kidney; how it was run: as §1
# Canis familiaris [10] = assay: In vivo percent change in canine renal blood flow (RBF) at 30 ug/Kg/min.; type: functional, Canis lupus familiaris, Kidney; how it was run: as §1
# Canis familiaris [11] = assay: In vivo percent change in canine renal blood flow (RBF) at 300 ug/Kg/min.; type: functional, Canis lupus familiaris, Kidney; how it was run: as §1
# Canis familiaris [12] = assay: In vivo percent change in canine renal vascular resistance (RVR) at 3 ug/Kg/min.; type: functional, Canis lupus familiaris; how it was run: as §1
# Canis familiaris [13] = assay: In vivo percent change in canine renal vascular resistance (RVR) at 30 ug/Kg/min.; type: functional, Canis lupus familiaris; how it was run: as §1
# Canis familiaris [14] = assay: In vivo percent change in canine renal vascular resistance (RVR) at 300 ug/Kg/min.; type: functional, Canis lupus familiaris; how it was run: as §1
# [15] = Ratio of ED20 of MABP (mean arterial blood pressure) to the ED15 of RVR ( renal vascular resistance).; type: functional
# How it was run: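 Anesthetized dogs in the secondary cumulative-infusion protocol, each dose level 5 min. Selectivity ratio is the dose giving a 20% change in mean arterial blood pressure divided by the cumulative dose lowering renal vascular resistance 15% (RVR ED15).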
# [16] = Ratio of ED30 of iliac vascular resistant (IVR) to the ED15 of RVR (renal vascular resistance); type: functional
# How it was run: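 Anesthetized dogs in the secondary cumulative-infusion protocol, each dose level 5 min. Selectivity ratio is the dose giving a 30% change in iliac vascular resistance divided by the RVR ED15, the cumulative dose decreasing renal vascular resistance by 15%.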
# Canis familiaris [17] = assay: In vivo percent change in renal blood flow at 30 ug/Kg/min.; type: functional, Canis lupus familiaris, Kidney; how it was run: as §1
# Canis familiaris [18] = assay: Renal vasodilator activity in anesthetized dogs and percent change in renal vascular resistance (RVR) was determined at 30 ug/Kg/min; type: functional, Canis lupus familiaris; how it was run: as §1
# Canis familiaris [19] = assay: Renal vasodilator activity in anesthetized dogs and percent change in renal vascular resistance (RVR) was determined at 300 ug/Kg/min; type: functional, Canis lupus familiaris; how it was run: as §1
# Canis familiaris [20] = assay: In vivo percent change in canine mean arterial blood pressure (MABP) at 3 ug/Kg/min.; type: functional, Canis lupus familiaris; how it was run: as §1
# Canis familiaris [21] = assay: Renal vasodilator activity in anesthetized dogs and percent change in heart rate (HR) was determined at 3 ug/kg min; type: functional, Canis lupus familiaris; how it was run: as §1
# Canis familiaris [22] = assay: Renal vasodilator activity in anesthetized dogs and percent change in heart rate (HR) was determined at 30 ug/kg min; type: functional, Canis lupus familiaris; how it was run: as §1
# Canis familiaris [23] = assay: Renal vasodilator activity in anesthetized dogs and percent change in heart rate (HR) was determined at 300 ug/kg min; type: functional, Canis lupus familiaris; how it was run: as §1
# Canis familiaris [24] = assay: Renal vasodilator activity in anesthetized dogs and percent change in mean arterial blood pressure (MABP) was determined at 3 ug/kg min; type: functional, Canis lupus familiaris; how it was run: as §1
# Canis familiaris [25] = assay: Renal vasodilator activity in anesthetized dogs and percent change in mean arterial blood pressure (MABP) was determined at 30 ug/kg min; type: functional, Canis lupus familiaris; how it was run: as §1
# Canis familiaris [26] = assay: Renal vasodilator activity in anesthetized dogs and percent change in mean arterial blood pressure (MABP) was determined at 300 ug/kg min; type: functional, Canis lupus familiaris; how it was run: as §1
# Canis familiaris [27] = assay: Renal vasodilator activity in anesthetized dogs and percent change in renal blood flow (RBF) was determined at 3 ug/kg min; type: functional, Canis lupus familiaris, Kidney; how it was run: as §1
# Canis familiaris [28] = assay: Renal vasodilator activity in anesthetized dogs and percent change in renal blood flow (RBF) was determined at 30 ug/kg min; type: functional, Canis lupus familiaris, Kidney; how it was run: as §1
# Canis familiaris [29] = assay: Renal vasodilator activity in anesthetized dogs and percent change in renal blood flow (RBF) was determined at 300 ug/kg min; type: functional, Canis lupus familiaris, Kidney; how it was run: as §1
# Canis familiaris [30] = assay: Renal vasodilator activity in anesthetized dogs and percent change in renal vascular resistance (RVR) was determined at 3 ug/kg min; type: functional, Canis lupus familiaris; how it was run: as §1
# Canis familiaris [31] = assay: Renal vasodilator activity in anesthetized dogs and percent change in renal vascular resistance (RVR) was determined at 300 ug/kg min; type: functional, Canis lupus familiaris; how it was run: as §1
# Canis familiaris [32] = assay: Renal vasodilator activity in anesthetized dogs and percent change in renal vascular resistance (RVR) was determined at 30 ug/kg min; type: functional, Canis lupus familiaris; how it was run: as §1
# Canis familiaris [33] = assay: Renal vasodilator activity in anesthetized dogs and percent change in heart rate (HR) was determined at 300 ug/Kg/min; type: functional, Canis lupus familiaris; how it was run: as §1
Compound,ED15 (Canis familiaris [2]),Change (Canis familiaris [3]),Change (Canis familiaris [4]),Change (Canis familiaris [5]),Change (Canis familiaris [6]),Change (Canis familiaris [7]),Change (Canis familiaris [8]),Change (Canis familiaris [9]),Change (Canis familiaris [11]),Change (Canis familiaris [12]),Change (Canis familiaris [13]),Change (Canis familiaris [14]),Ratio [15],Ratio [16],Change (Canis familiaris [17]),Change (Canis familiaris [18]),Change (Canis familiaris [20]),other results
CC(Cc1ccccc1)(NC(=O)[C@@H]1CCCN1C(=O)CC12CC3CC(CC(C3)C1)C2)C(=O)N[C@@H](CCCN=C(N)N)C(=O)O (some centres not stated),0.072 mg/kg,-0.5%,3.5%,0.5%,2%,1%,3%,13%,-14%,-11.5%,-0.5%,21.5%,>84,0,–,–,–,Decrease [1]: 19%; Change (Canis familiaris [10]): 0.5%
CC(Cc1ccccc1)(NC(=O)[C@@H]1CCCN1C(=O)CCCc1ccc(O)cc1)C(=O)NCCCN.Cl (some centres not stated),–,–,0.7%,1.3%,8%,3%,-1.4%,3.3%,11.7%,4%,–,–,–,–,4.3%,-4.7%,-0.7%,Change (Canis familiaris [19]): -11.3%
CC(CN[C@@H](CCCN=C(N)N)C(=O)O)(Cc1ccccc1)NC(=O)[C@@H]1CCCN1C(=O)CCCc1ccccc1 (some centres not stated),–,-2%,0%,-7%,-23%,0%,8%,11%,4%,-12%,–,-4%,–,–,10%,-9%,–,–
CC(Cc1ccc(O)cc1)(NC(=O)[C@@H]1CCCN1C(=O)CCCc1ccc(O)cc1)C(=O)N[C@@H](CCCN=C(N)N)C(=O)O (some centres not stated),0.0455 mg/kg,–,–,–,–,–,–,–,–,–,–,–,>1665,< 9,–,–,–,Decrease [1]: 16%; Change (Canis familiaris [21]): 3.5%; Change (Canis familiaris [22]): -7.5%; Change (Canis familiaris [23]): 2.4%; Change (Canis familiaris [24]): -2.5%; Change (Canis familiaris [25]): -3%; Change (Canis familiaris [26]): 1%; Change (Canis familiaris [27]): 20%; Change (Canis familiaris [28]): 28%; Change (Canis familiaris [29]): 28%; Change (Canis familiaris [30]): -19%; Change (Canis familiaris [31]): -17%; Change (Canis familiaris [32]): -20%
CC(Cc1ccccc1)(NC(=O)[C@@H]1CCCN1C(=O)c1ccccc1)C(=O)N[C@@H](CCCN=C(N)N)C(=O)O (some centres not stated) (Bz-Pro-[ξαMeF]-Arg-OH),–,–,-6%,3%,–,1%,-4%,4%,-3%,-5%,-2%,0%,–,–,3%,–,-1%,Change (Canis familiaris [33]): 6%
N=C(N)NCCC[C@H](NC[C@H](Cc1ccccc1)NC(=O)[C@@H]1CCCN1)C(=O)O,–,–,-3%,0%,0%,0%,-2%,0%,0%,0%,-3%,-2%,–,–,–,–,0%,Change (Canis familiaris [10]): 3%
COc1ccc(CC(C)(NC(=O)[C@@H]2CCCN2C(=O)CCCc2ccc(O)cc2)C(=O)N[C@@H](CCCN=C(N)N)C(=O)O)cc1OC (some centres not stated),0.506 mg/kg,–,1.7%,6.3%,–,-7.7%,-32%,4.3%,29.5%,-6.7%,–,-44.5%,>12,> 12,18%,-21.3%,-2.7%,Decrease [1]: 31%; Change (Canis familiaris [33]): 16%
H-FSPFR-OH,0.0052 mg/kg,–,–,–,–,–,–,–,–,–,–,–,>1158,> 1160,–,–,–,Change (Canis familiaris [21]): 0.8%; Change (Canis familiaris [22]): 0%; Change (Canis familiaris [23]): 4.8%; Change (Canis familiaris [24]): -1.2%; Change (Canis familiaris [25]): 0.5%; Change (Canis familiaris [26]): -5.7%; Change (Canis familiaris [27]): 3%; Change (Canis familiaris [28]): 6.5%; Change (Canis familiaris [29]): 26.2%; Change (Canis familiaris [30]): -3.8%; Change (Canis familiaris [31]): -24.8%; Change (Canis familiaris [32]): -5.1%
CC(Cc1ccccc1)(NC(=O)[C@@H]1CCCN1C(=O)CCCc1ccccc1)C(=O)NCCCN.Cl (some centres not stated),–,0%,-1.5%,0.3%,0.5%,-0.5%,-3.5%,4%,10%,-3.5%,–,-11.5%,–,–,5.5%,-6%,–,–
COc1ccc(CC(C)(NC(=O)[C@@H]2CCCN2C(=O)CCCc2ccccc2)C(=O)N[C@@H](CCCN=C(N)N)C(=O)O)cc1OC (some centres not stated),–,-2%,4.5%,1%,2.5%,-1%,-2%,7.5%,5%,-8.5%,-8.5%,-7%,–,–,8.5%,–,–,–
CC(Cc1ccccc1)(NC(=O)[C@@H]1CCCN1)C(=O)NCCCN.Cl.Cl (some centres not stated),–,–,-1%,-1%,–,-1%,-1%,5%,2%,-4%,-1%,-3%,–,–,1%,–,1%,Change (Canis familiaris [33]): 0%

# Source: ChEMBL document CHEMBL1122774, “Tri- and tetrapeptide analogues of kinins as potential renal vasodilators” (J Med Chem, 1984)
